Assay [1] has as its target DNA topoisomerase 2-alpha (Homo sapiens) (UniProt P11388). Put plainly: Inhibition of recombinant human DNA topoisomerase 2-alpha assessed as supression of kDNA decatenation at 100 uM after 30 mins by agarose gel electrophoresis. A digest of the protocol: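 ATP-dependent decatenation assay: 0.20 µg kDNA with 2 units Topo IIα at 37 °C for 30 min, 20 µL. Buffer: 50 mM Tris pH 8.0, KCl, 10 mM MgCl₂, 0.5 mM ATP, 0.5 mM DTT, 30 µg/mL BSA. Stopped with 10% SDS. Agarose gel scored for kDNA versus released minicircles.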

The next assay is filed under the species Bos taurus. Put plainly: Inhibition of calf thymus DNA topoisomerase 1-mediated relaxation of supercoiled pBR322 DNA at 100 uM after 30 mins by Agarose gel electrophoresis. The method in brief:
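Relaxation assay with 0.5 µg supercoiled pBR322 and 1 unit calf thymus Topo I, 20 µL. Buffer: 10 mM Tris–HCl pH 7.9, 150 mM NaCl, 0.1% BSA, 1 mM spermidine, 5% glycerol. Incubated 37 °C for 30 min; stopped with sarcosyl stop solution. 1% agarose gel, 5 V/cm, 2 h, TAE; ethidium bromide stain (0.5 µg/mL), UV. DMSO stocks. At least duplicate.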

Assay [2] has as its target DNA topoisomerase 2-alpha (Homo sapiens) (UniProt P11388). Kind of assay: Inhibition of recombinant human DNA topoisomerase 2-alpha-mediated relaxation of supercoiled pBR322 DNA at 100 uM after 30 mins by Agarose gel electrophoresis. A digest of the protocol:
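Relaxation assay with 0.5 µg supercoiled pBR322 and 1 unit recombinant human Topo IIα, 20 µL. Incubated 30 min at 30 °C; stopped with 7 mM EDTA. 1% agarose gel, 5 V/cm, 2 h, TAE; ethidium bromide stain, UV. DMSO stocks. At least duplicate.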

The test system of assay [3] is MDA-MB-435. Put plainly: Cytotoxicity against human MDA-MB-435 cells assessed as growth inhibition at 100 uM after 72 hrs by MTT assay. For orientation: Formazan colour is commonly taken as a measure of viable cells.
Assay [4] concerns Calf thymus DNA. Put plainly: Induction of DNA intercalation activity of calf thymus DNA topoisomerase 1 assessed as unwinding of pBR322 DNA at 10 ug/ml after 30 mins by Agarose gel electrophoresis. Format: nucleic-acid assay. To be noted: Bos taurus. A digest of the protocol: (§1)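 Relaxed pBR322 made by treating supercoiled plasmid with excess Topo I (10 units), then proteinase K digestion at 37 °C, phenol-chloroform extraction and ethanol precipitation. Relaxed DNA incubated with compound at 37 °C for 30 min; stopped with gel loading buffer. Run on 1% agarose, TAE, 5 V/cm for 2 h; stained with ethidium bromide 0.5 µg/mL, viewed under UV.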

Another assay concerns A549. Put plainly: Cytotoxicity against human A549 cells assessed as growth inhibition after 72 hrs by MTT assay. Format: functional, cell-based. The method in brief:
(§2)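 MTT assay: cells treated in triplicate with a range of concentrations for 72 h at 37 °C, 5% CO2. Medium replaced, MTT (5 mg/mL) added for 4 h, then SDS/isobutanol/HCl solubiliser overnight. Absorbance read at 590 nm. Inhibition calculated against control and blank wells; IC50 is concentration giving 50% growth inhibition; three independent experiments.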

Another assay concerns LNCaP. Put plainly: Cytotoxicity against human LNCAP cells assessed as growth inhibition after 72 hrs by MTT assay. Format: functional, cell-based. A digest of the protocol:
as §2

Assay [5] has as its system MDA-MB-435. Put plainly: Cytotoxicity against human MDA-MB-435 cells assessed as growth inhibition after 72 hrs by MTT assay. Format: functional, cell-based. A digest of the protocol:
as §2

Assay [6] deals with MDA-MB-435. Put plainly: Induction of DNA damage in human MDA-MB-435 cells assessed as phosphorylation of p53 at Ser15 at 10 uM after 12 hrs by Western blotting analysis. Format: functional, cell-based. A digest of the protocol:
(§3)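 Treated MDA-MB-435 cells lysed in ice-cold Tris-HCl pH 7.4 buffer with Triton, phosphatase and protease inhibitors. Lysates clarified, boiled in SDS loading buffer, run on 8-12% SDS-PAGE and blotted. Membranes blocked in 5% skim milk, probed with primary antibodies, then peroxidase secondaries with ECL detection. β-actin as loading control.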
For orientation: In western blotting, separated proteins are transferred to a membrane and probed.

Assay [7] has as its system MDA-MB-435. Put plainly: Induction of DNA damage in human MDA-MB-435 cells assessed as phosphorylation of ATM at Ser1981 at 10 uM after 12 hrs by Western blotting analysis. Format: functional, cell-based. The method in brief: as §3
Assay [8] deals with MDA-MB-435. Kind of assay: Induction of DNA damage in human MDA-MB-435 cells assessed as phosphorylation of H2AX at Ser139 at 10 uM after 12 hrs by Western blotting analysis. Format: functional, cell-based. The method in brief: as §3
In assay [9] the test system is Calf thymus DNA. Put plainly: Induction of DNA intercalation activity of calf thymus DNA topoisomerase 1 assessed as unwinding of pBR322 DNA at 2 ug/ml after 30 mins by Agarose gel electrophoresis. Format: nucleic-acid assay. Conditions: Bos taurus. A digest of the protocol: as §1
Assay [10] has as its system Calf thymus DNA. Put plainly: Induction of DNA intercalation activity of calf thymus DNA topoisomerase 1 assessed as unwinding of pBR322 DNA at 100 uM after 30 mins by Agarose gel electrophoresis. Format: nucleic-acid assay. Conditions: Bos taurus. The method in brief: as §1

Activity calls are given as the source filed them. The rule behind the calls is not given here.

Chain of DNA topoisomerase 2-alpha (Homo sapiens) (P11388 whole entry): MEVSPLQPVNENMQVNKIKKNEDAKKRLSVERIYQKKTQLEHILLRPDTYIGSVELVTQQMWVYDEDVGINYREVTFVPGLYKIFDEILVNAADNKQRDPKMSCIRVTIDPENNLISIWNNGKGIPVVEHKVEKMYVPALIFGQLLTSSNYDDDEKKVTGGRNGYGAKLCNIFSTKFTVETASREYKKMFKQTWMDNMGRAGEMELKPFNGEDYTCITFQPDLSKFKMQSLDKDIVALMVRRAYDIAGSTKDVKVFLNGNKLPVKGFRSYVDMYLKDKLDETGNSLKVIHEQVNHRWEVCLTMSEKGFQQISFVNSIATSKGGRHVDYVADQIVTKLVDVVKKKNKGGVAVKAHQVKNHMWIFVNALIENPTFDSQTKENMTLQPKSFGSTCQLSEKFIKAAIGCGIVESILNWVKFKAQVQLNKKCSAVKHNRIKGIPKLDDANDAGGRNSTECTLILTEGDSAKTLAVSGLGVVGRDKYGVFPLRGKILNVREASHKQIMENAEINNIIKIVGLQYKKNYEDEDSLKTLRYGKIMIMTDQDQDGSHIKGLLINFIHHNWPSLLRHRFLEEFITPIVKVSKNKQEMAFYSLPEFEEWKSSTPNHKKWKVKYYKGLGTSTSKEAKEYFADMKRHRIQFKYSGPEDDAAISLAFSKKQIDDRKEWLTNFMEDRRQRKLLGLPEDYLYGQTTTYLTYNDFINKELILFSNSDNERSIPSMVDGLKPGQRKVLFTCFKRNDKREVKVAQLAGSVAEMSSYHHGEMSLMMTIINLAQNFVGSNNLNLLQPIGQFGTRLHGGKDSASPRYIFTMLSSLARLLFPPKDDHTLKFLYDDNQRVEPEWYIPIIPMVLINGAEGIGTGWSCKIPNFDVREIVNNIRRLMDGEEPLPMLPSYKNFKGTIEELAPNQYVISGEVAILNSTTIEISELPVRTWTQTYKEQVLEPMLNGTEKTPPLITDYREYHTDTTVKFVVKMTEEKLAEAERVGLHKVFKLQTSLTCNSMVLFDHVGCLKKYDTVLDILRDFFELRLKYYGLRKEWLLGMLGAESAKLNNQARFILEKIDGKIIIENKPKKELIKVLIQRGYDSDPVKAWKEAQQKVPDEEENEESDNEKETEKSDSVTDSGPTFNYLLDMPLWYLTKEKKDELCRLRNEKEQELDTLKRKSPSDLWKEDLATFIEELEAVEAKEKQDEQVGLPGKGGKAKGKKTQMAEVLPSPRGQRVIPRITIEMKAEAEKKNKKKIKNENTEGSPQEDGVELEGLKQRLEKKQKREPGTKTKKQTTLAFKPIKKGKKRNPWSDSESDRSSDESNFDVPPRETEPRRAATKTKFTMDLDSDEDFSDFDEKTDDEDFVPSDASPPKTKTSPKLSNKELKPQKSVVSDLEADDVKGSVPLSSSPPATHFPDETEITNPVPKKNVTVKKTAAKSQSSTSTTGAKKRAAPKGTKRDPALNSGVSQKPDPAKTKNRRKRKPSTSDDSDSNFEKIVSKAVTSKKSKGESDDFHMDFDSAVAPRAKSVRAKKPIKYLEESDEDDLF

In the case of `COc1ccc(-c2cc(OC)c(-c3ccc(OC)c(OC)c3)c(OC)c2)cc1`, the inhibition entry (in [1]; in the assay listed under Bos taurus; in assay [2]) was “inactive” in each case. Further, the outcome in the assay with MDA-MB-435 [3] was inactive.
Consider `COc1ccc(-c2ccc(-c3ccc(O)cc3)c(OC)c2OC)cc1OC`, for which the inhibition entry (in assay [1]; in the assay filed under Bos taurus; in assay [2]) was “inactive” each time.
Consider `CC[N+](C)(CC)CCC[n+]1c(-c2ccccc2)c2cc(N)ccc2c2ccc(N)cc21`, for which the result in the assay on Calf thymus DNA [4] was Active.
Regarding `Oc1ccc(-c2cc(O)c(-c3ccc(O)c(O)c3)c(O)c2)cc1`, the inhibition result (in [1]; in the assay filed under Bos taurus) was “Active” in each case. Also, the “growth inhibition (GI)” value in the assay on A549, in the assay with LNCaP and with MDA-MB-435 [5] was “Active” each time.
On to `COc1ccc(-c2ccc(-c3ccc(OC)c(OC)c3)c(OC)c2)cc1`, for which the inhibition entry (in [1]; in the assay filed under Bos taurus; in assay [2]) was “inactive” throughout. In addition, the outcome with MDA-MB-435 [3] was inactive.
In the case of `Oc1ccc(-c2ccc(-c3ccc(O)c(O)c3)c(O)c2O)cc1`, the inhibition result in assay [1] is “Active”. Also, the “growth inhibition (GI)” value in the assay on A549, in the assay with LNCaP and in the assay on MDA-MB-435 [5] was “Active” each time. Also, the inhibition entry in the assay filed under Bos taurus is “inactive”.
As for `COc1cc([C@@H]2c3cc4c(cc3[C@@H](O[C@@H]3O[C@@H]5CO[C@@H](C)O[C@H]5[C@H](O)[C@H]3O)[C@H]3COC(=O)[C@H]23)OCO4)cc(OC)c1O`, the result in the assay with MDA-MB-435 [6], in the assay with MDA-MB-435 [7] and in the assay on MDA-MB-435 [8] was Active.
With `COc1ccc(-c2ccc(-c3ccc(O)cc3)cc2)cc1OC`, the inhibition result (in assay [1]; in the assay listed under Bos taurus; in assay [2]) was “inactive” in each case.
On to `Oc1ccc(-c2ccc(-c3ccc(O)c(O)c3)c(O)c2)cc1`, for which the inhibition result in assay [1] is “Active”. Further, the “growth inhibition (GI)” value in the assay with A549, with LNCaP and with MDA-MB-435 [5] was “Active” in each case. Besides, the inhibition result in the assay filed under Bos taurus is “inactive”.
In the case of `CC[n+]1c(-c2ccccc2)c2cc(N)ccc2c2ccc(N)cc21`, the outcome in the assay with Calf thymus DNA [9] was Active.
As to `CC[C@@]1(O)C(=O)OCc2c1cc1n(c2=O)Cc2cc3c(O)cccc3nc2-1`, the inhibition result in the assay filed under Bos taurus was “Active”. Also, in the assay with Calf thymus DNA [10], the outcome was inactive.

Source of the values: ChEMBL document CHEMBL2424614, “A novel p-terphenyl derivative inducing cell-cycle arrest and apoptosis in MDA-MB-435 cells through topoisomerase inhibition” (Eur J Med Chem, 2013).
